# Assays:
# [1] = biological target: T1, P2X purinoceptor 7 (Homo sapiens, UniProt Q99572); assay: Antagonist activity at human recombinant P2X7 receptor expressed in human 1321N1 cells assessed as benzoyl-ATP-induced calcium flux by FLIPR assay; type: functional, cell-based
# T1 sequence (Q99572 whole entry): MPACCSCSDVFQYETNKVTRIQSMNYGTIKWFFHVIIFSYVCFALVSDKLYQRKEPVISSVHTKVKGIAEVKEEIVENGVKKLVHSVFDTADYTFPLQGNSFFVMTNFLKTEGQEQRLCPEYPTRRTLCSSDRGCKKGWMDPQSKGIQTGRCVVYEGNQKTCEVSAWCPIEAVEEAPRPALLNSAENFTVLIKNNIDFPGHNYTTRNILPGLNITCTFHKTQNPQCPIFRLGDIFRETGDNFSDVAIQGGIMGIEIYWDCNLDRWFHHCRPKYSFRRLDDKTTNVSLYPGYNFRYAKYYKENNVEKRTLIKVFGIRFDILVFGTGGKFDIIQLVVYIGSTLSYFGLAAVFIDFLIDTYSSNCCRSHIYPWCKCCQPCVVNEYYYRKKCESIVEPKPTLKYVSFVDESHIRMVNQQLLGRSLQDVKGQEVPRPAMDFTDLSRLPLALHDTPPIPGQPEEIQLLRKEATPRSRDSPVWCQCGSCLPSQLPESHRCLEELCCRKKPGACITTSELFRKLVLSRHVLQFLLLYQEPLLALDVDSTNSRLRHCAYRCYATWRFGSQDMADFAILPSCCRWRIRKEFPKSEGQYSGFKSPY
# In short: (§1)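 The human or rat P2X7 was stably transfected into 1321N1 astrocytoma cells, which lack endogenous P2X function. Cells were loaded with Fluo-4 and given a 5 min antagonist pretreatment before BzATP challenge. Ca2+ flux was read on FLIPR. Results are pIC50 ± SEM, n = 2, or ≥3 where marked.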
# [2] = biological target: T2, P2X purinoceptor 7 (Rattus norvegicus, UniProt Q64663); assay: Antagonist activity at rat recombinant P2X7 receptor expressed in human 1321N1 cells assessed as benzoyl-ATP-induced calcium flux by FLIPR assay; type: functional, cell-based; in short: as §1
# T2 sequence (Q64663 whole entry): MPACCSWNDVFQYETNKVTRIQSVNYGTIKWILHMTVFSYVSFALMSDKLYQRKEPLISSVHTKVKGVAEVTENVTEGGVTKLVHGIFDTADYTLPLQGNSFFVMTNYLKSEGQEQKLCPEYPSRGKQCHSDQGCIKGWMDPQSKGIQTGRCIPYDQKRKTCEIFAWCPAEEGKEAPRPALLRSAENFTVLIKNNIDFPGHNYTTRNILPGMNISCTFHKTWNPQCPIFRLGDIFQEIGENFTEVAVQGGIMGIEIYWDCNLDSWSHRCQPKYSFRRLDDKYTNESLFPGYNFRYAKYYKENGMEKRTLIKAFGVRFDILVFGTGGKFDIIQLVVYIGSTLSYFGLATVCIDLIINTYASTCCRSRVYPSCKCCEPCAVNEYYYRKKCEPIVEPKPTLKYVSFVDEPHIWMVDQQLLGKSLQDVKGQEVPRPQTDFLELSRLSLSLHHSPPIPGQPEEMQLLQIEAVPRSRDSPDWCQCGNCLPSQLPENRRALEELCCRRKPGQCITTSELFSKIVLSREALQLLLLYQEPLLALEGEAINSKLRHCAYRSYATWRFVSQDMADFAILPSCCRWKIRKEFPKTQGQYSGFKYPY
# [3] = test system: Rattus norvegicus; assay: AUC in rat at 5 umol/kg, iv; type: ADME, organism-based, Plasma; conditions: in vivo
# In short: (§2)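 Rats were dosed iv or ip at 5 µmol/kg in 10% DMSO/90% PEG. Plasma PK parameters were derived: Vβ, Clp, Cmax, Tmax, AUC, t1/2 and F.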
# [4] = test system: Rattus norvegicus; assay: Reversal of neuropathic pain in L5/L6 spinal nerve tight ligation rat model assessed as paw withdrawal threshold at 30 to 300 umol/kg, ip relative to contralateral paw; type: functional
# In short: (§3)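 L5/L6 spinal nerve tight ligation was done 7–14 days before testing. Mechanical allodynia was measured with von Frey filaments before dosing, and rats with threshold <5 g were kept. Rats were retested 30 min after ip dosing at 30–300 µmol/kg. Reversal on the ipsilateral side was expressed relative to the contralateral side, and ED50 was derived.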
# [5] = Volume of distribution at terminal phase in rat at 5 umol/kg, iv; type: ADME, organism-based; conditions: in vivo, read-out: Vbeta; in short: as §2
# [6] = Half life in rat at 5 umol/kg, iv; type: ADME, organism-based; conditions: in vivo; in short: as §2
# [7] = Bioavailability in rat at 5 umol/kg, ip; type: ADME, organism-based; conditions: in vivo; in short: as §2
# [8] = biological target: T1, P2X purinoceptor 7; assay: Antagonist activity at human recombinant P2X7 receptor expressed in differentiated human THP1 cells assessed as inhibition of benzoyl-ATP-induced IL1-beta release by ELISA; type: functional, cell-based, THP-1
# In short: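 THP-1 cells were differentiated with LPS and IFNγ. Compound was present while cells were stimulated with BzATP for 30 min. Released IL-1β was quantified by ELISA kit. Results are given as pIC50.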
# [9] = test system: Rattus norvegicus; assay: Tmax in rat at 5 umol/kg, ip; type: ADME, organism-based; conditions: in vivo; in short: as §2
# [10] = test system: Rattus norvegicus; assay: Half life in rat at 5 umol/kg, ip; type: ADME, organism-based; conditions: in vivo; in short: as §2
# [11] = test system: Rattus norvegicus; assay: AUC in rat at 5 umol/kg, ip; type: ADME, organism-based, Plasma; conditions: in vivo; in short: as §2
# [12] = test system: Rattus norvegicus; assay: Cmax in rat at 5 umol/kg, ip; type: ADME, organism-based; design: dose 5 umol/kg, route intraperitoneal; conditions: in vivo; in short: as §2
# [13] = test system: Rattus norvegicus; assay: Reversal of neuropathic pain in ip dosed L5/L6 spinal nerve tight ligation rat model assessed as paw withdrawal threshold; type: functional; in short: as §3
SMILES,IC50 [1],IC50 [2],also measured
CCC12CC3CC(C1)CC(C(=O)NNc1cccc4ncccc14)(C3)C2,22.9 nM,145 nM,
O=C(NNc1ccccn1)C12CC3CC(CC(C3)C1)C2,219 nM,427 nM,
O=C(NNc1cccc(Cl)c1Cl)C12CC3CC(CC(C3)C1)C2,34.7 nM,51.3 nM,
Cc1ccccc1NNC(=O)C1CCCCC1,174 nM,245 nM,
O=C(NNc1cccc2ncccc12)C1(c2ccc(F)cc2)CCCCC1,70.8 nM,174 nM,
COc1ccc(C2(C(=O)NNc3cccc4ncccc34)CCCCC2)cc1,52.5 nM,51.3 nM,
CCCCCCC(=O)NNc1ccccc1C,407 nM,195 nM,
O=C(NNc1ccccc1)C12CC3CC(CC(C3)C1)C2,110 nM,275 nM,
O=C(NNc1cccc2ncccc12)C12CC3CC(CC(O)(C3)C1)C2,275 nM,2240 nM,
O=C(NNc1ccc(Cl)cc1Cl)C12CC3CC(CC(C3)C1)C2,372 nM,,pIC50 ([2]; 1321-n1): > 5
CC1(C)C2CCC1(C(=O)NNc1cccc3ncccc13)C(=O)C2 (stereo not drawn),1380 nM,1510 nM,
O=C(NNc1cccc2nc(Cl)ccc12)C12CC3CC(CC(C3)C1)C2,51.3 nM,174 nM,
Cc1ccccc1NNC(=O)C12CC3CC(CC(C3)C1)C2,11.7 nM,28.2 nM,
O=C(NNc1ccccc1Cl)C12CC3CC(CC(C3)C1)C2,11.5 nM,33.9 nM,
CC1(C(=O)NNc2cccc3ncccc23)CC2C=CC1C2 (stereo not drawn),18.6 nM,31.6 nM,
Cc1ccccc1NNC(=O)C1(c2ccccc2)CCCC1,132 nM,151 nM,
O=C(NNc1cccc2ncccc12)C12CC3CC(CC(C3)C1)C2,10.2 nM,44.7 nM,AUC [3]: 940 ng·h/mL; Activity [4]: 68%; Vd [5]: 0.9 L/kg; half-life [6]: 24 min; bioavailability [7]: 42%; IC50 [8]: 5.01 nM; Tmax [9]: 30 min; t1/2 [10]: 36 min; AUC [11]: 390 ng·h/mL; Cmax [12]: 440 ng/mL; ED50 [13]: 92 µmol/kg
CC1CCC(C)(C(=O)NNc2cccc3ncccc23)C1(C)C (stereo not drawn),27.5 nM,123 nM,

SMILES,IC50 [1],IC50 [2],also measured
O=C(NNc1cccc2cnccc12)C12CC3CC(CC(C3)C1)C2,33.9 nM,151 nM,
COc1ccc(NNC(=O)C23CC4CC(CC(C4)C2)C3)cc1,977 nM,2450 nM,
CC1(C)C(C(=O)NNc2cccc3ncccc23)C1(C)C,200 nM,155 nM,
O=C(NNc1ccc(F)cc1)C12CC3CC(CC(C3)C1)C2,282 nM,1070 nM,
O=C(NNc1cccc2ncccc12)C12CC3CC(CC1C3)C2,27.5 nM,52.5 nM,IC50 [8]: 158 nM
O=C(NNc1cccc(F)c1)C12CC3CC(CC(C3)C1)C2,324 nM,468 nM,
O=C(NNc1cccnc1)C12CC3CC(CC(C3)C1)C2,832 nM,977 nM,
Cc1ccc(C)c(NNC(=O)C23CC4CC(CC(C4)C2)C3)c1,57.5 nM,135 nM,
O=C(NNc1cccc2ncccc12)C1(c2ccccc2F)CCCCC1,191 nM,324 nM,
O=C(NNc1cccc2ncccc12)C1(c2cccc(F)c2)CCCCC1,141 nM,257 nM,
Cc1ccccc1NNC(=O)CCC(C)C,148 nM,339 nM,
Cc1ccccc1NNC(=O)C1(C)CCCCC1,70.8 nM,148 nM,
O=C(NNc1cccc2ncccc12)C12CC3CC(CC(Cl)(C3)C1)C2,10.2 nM,35.5 nM,IC50 [8]: < 1 nM
O=C(NNc1ccccc1F)C12CC3CC(CC(C3)C1)C2,39.8 nM,204 nM,
O=C(CC12CC3CC(CC(C3)C1)C2)NNc1cccc2ncccc12,57.5 nM,603 nM,
Cc1ccccc1NNC(=O)C1CCCCCC1,33.9 nM,49 nM,
Cc1ccccc1NNC(=O)CC1CCCCC1,38.9 nM,151 nM,
